Compound activity from PubChem BioAssay.
An excerpt weighted towards active compounds, which were near 1.5% of everything screened.
CCR6 antag: antagonists of human CCR6 receptor. P51684. inhibition, % at 20 µM. 0.49% of 340,000 active. CHO-K1 CCR6 PathHunter beta-arrestin, luminescence, CCL20-stimulated. AID 493098;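 active = compounds whose inhibition of the agonist-driven luminescence signal at 20 µM reaches about 50%, limit read from the data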;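 also: cells stimulated with CCL20 at 14 nM final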
Target sequence (P51684 whole entry, looked up): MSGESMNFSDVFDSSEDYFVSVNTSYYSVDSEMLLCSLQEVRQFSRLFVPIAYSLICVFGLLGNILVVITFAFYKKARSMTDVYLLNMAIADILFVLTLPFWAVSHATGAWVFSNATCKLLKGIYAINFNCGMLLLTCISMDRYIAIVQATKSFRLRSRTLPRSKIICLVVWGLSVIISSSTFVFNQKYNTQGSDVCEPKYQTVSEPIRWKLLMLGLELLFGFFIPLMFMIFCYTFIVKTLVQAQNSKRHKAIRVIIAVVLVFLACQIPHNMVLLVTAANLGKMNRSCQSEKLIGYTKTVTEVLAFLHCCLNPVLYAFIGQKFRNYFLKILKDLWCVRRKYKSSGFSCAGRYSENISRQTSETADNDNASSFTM
APJ antag: antagonists of human APJ apelin receptor. inhibition, % at 20 µM. P35414. CHO-K1 APJ beta-arrestin complementation, luminescence. 0.32% of 330,000 active;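 active = inhibition above about 40% at 20 µM, limit read from the data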;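 also: cells challenged with 10 nM apelin-13 agonist together with compound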
CXCR6 block: inhibitors of human CXCR6 receptor; O00574; 0.36% of 360,000 active; AID 602244; inhibition, % at 20 µM; CHO-K1 PathHunter CXCR6 beta-arrestin, luminescence; in the data active = inhibition above about 34%, passing the limit was not always enough;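 also: antagonist mode with CXCL16 agonist at 10 nM final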
APJ ag: agonists of human APJ apelin receptor. CHO-K1 APJ PathHunter beta-arrestin, luminescence; 0% DMSO wells, 100% apelin. AID 2520. activation, % at 20 µM. P35414. 0.11% of 330,000 active;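 active = activation more than six SD over the plate average, tested at 20 µM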
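assay system = CHO-K1 APJ beta-arrestin complementation cell line | input = cell density 1000 per well | dosing = compound 20 µM once, DMSO 1% | timing = compound 90 min 25 °C, reagent 1 h | measured by = luminescence from split beta-galactosidase complementation, Galacton Star/Emerald II substrate | read-out basis = APJ agonist activity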
EBI2 antag: antagonists of human EBI2 receptor | EBI2 beta-arrestin recruitment, luminescence, 7a,25-OHC stimulated | inhibition, % at 5 µM | 0.81% of 360,000 active | AID 651636; in the data active = inhibition above about 38%;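 also: enzyme fragment complementation signal reports receptor beta-arrestin coupling in cells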
Numbers stand for hits.

How did CC(C)c1ccc(O)c(NC(=S)NC(=O)c2ccc3c(c2)OCO3)c1 do in these assays?
APJ antag: inactive; CXCR6 block: 45; APJ ag: inactive; EBI2 antag: inactive

How did C[C@H]1CN([C@@H](C)CO)C(=O)CCCn2cc(nn2)CO[C@@H]1CN(C)S(=O)(=O)c1ccc(Oc2ccccc2)cc1 do in these assays?
CXCR6 block: inactive; EBI2 antag: inactive

How did CC(C)NS(=O)(=O)c1ccc(OCC(=O)N(C)Cc2ccccc2)cc1 do in these assays?
CCR6 antag: inactive; APJ antag: inactive; CXCR6 block: inactive; APJ ag: inactive; EBI2 antag: inactive

Results for O=C1Nc2ccc(Br)cc2/C1=C/C1CC=CCC1 (stereo unspecified) ?
CCR6 antag: inactive; APJ antag: inactive; CXCR6 block: inactive; APJ ag: inactive; EBI2 antag: inactive

Results for CCOc1ccc(OCC(=O)Nc2ccc(OC)cc2)cc1 ?
CCR6 antag: inactive; APJ antag: inactive; CXCR6 block: inactive; APJ ag: inactive; EBI2 antag: inactive

How did O=c1oc(-c2ccccc2F)nc2c1cnn2-c1ccccc1 do in these assays?
CCR6 antag: 52; APJ antag: inactive; CXCR6 block: inactive; APJ ag: inactive; EBI2 antag: inactive

Results for CCOC(=O)c1ccc(N=c2sc(C(=O)OC)cc(=O)n2C2CC2)cc1 ?
CCR6 antag: inactive; APJ antag: inactive; CXCR6 block: inactive; APJ ag: inactive; EBI2 antag: inactive

What do the screens show for `CCOC(=O)c1ccc2ncc(C(=O)OCC)c(Nc3ccc(N4CCOCC4)cc3)c2c1`?
CCR6 antag: inactive; APJ antag: inactive; CXCR6 block: inactive; APJ ag: inactive; EBI2 antag: inactive

Results for Nc1[nH]n2c(=O)cc(-c3ccccc3)nc2c1N=Nc1ccccc1 ?
CCR6 antag: 51; APJ antag: inactive; CXCR6 block: inactive; APJ ag: inactive; EBI2 antag: inactive

What do the screens show for `COc1cccc(-c2cnc3c(c2)C(=O)N([C@H](C)CO)C[C@@H](C)[C@H](CN(C)C(=O)Nc2ccccc2F)O3)c1`?
CXCR6 block: inactive; EBI2 antag: inactive

How did C/C(=C\C(=O)c1ccc(Br)cc1)NNC(=O)c1ccccc1 do in these assays?
CCR6 antag: 65; APJ antag: inactive; CXCR6 block: inactive; APJ ag: inactive; EBI2 antag: inactive

Results for O=[N+]([O-])c1ccc(-c2c(O)c3ccccc3c3nc4ccccc4nc23)cc1 ?
CCR6 antag: 76; APJ antag: inactive; CXCR6 block: inactive; APJ ag: inactive; EBI2 antag: inactive

Results for c1ccc(C(c2nnnn2Cc2ccco2)N2CCN(c3nc4ccccc4s3)CC2)cc1 (stereo unspecified) ?
CCR6 antag: inactive; APJ antag: inactive; CXCR6 block: inactive; APJ ag: inactive; EBI2 antag: 36

What do the screens show for `CN(Cc1ccccc1)C(=O)[C@@H]1CCCN1C(=O)OC(C)(C)C`?
CXCR6 block: inactive; EBI2 antag: inactive

Results for Cc1ccc(O)c(N=Nc2nccs2)c1 ?
APJ antag: inactive; CXCR6 block: 52; APJ ag: inactive; EBI2 antag: inactive

What do the screens show for `O=S(=O)(c1ccc2nc(N3CCN(c4ccc(F)cc4)CC3)ccc2c1)N1CCCCC1`?
CCR6 antag: inactive; APJ antag: inactive; CXCR6 block: inactive; APJ ag: inactive; EBI2 antag: inactive

What do the screens show for `CCN(CC)c1ccc(/C=C(\C#N)C(N)=S)cc1`?
CCR6 antag: 52; APJ antag: inactive; CXCR6 block: inactive; APJ ag: inactive; EBI2 antag: inactive

How did COc1ccc(NC(=S)NC(NC(=O)c2cccc(Cl)c2)C(Cl)(Cl)Cl)c([N+](=O)[O-])c1 (stereo unspecified) do in these assays?
CCR6 antag: 58; APJ antag: inactive; CXCR6 block: inactive; APJ ag: inactive; EBI2 antag: inactive

How did COc1cc(N=Nc2cccc(S(N)(=O)=O)c2)c2ccccc2c1N do in these assays?
CCR6 antag: 67; CXCR6 block: inactive; EBI2 antag: inactive

Results for CCC(/C=C1\Sc2ccc(OC)cc2N1CC)=C\c1sc2ccc(OC)cc2[n+]1CCCS(=O)(=O)[O-] ?
CCR6 antag: 77; APJ antag: inactive; CXCR6 block: inactive; APJ ag: inactive; EBI2 antag: inactive

How did CC(=O)c1ccc(NC(=O)c2ccc3nc(-c4ccco4)c(-c4ccco4)nc3c2)cc1 do in these assays?
CCR6 antag: inactive; APJ antag: inactive; CXCR6 block: 46; APJ ag: inactive; EBI2 antag: inactive

How did COC(=O)C1CCC(=O)N1C(c1ccc(OC)cc1)c1cc(OC)c(OC)c(OC)c1 (stereo unspecified) do in these assays?
CCR6 antag: inactive; CXCR6 block: inactive; EBI2 antag: inactive

How did C=C(CC[C@@H](O)C(C)(C)O)[C@H]1CC[C@]2(C)[C@@H]1CCC1[C@@]3(C)CC[C@H](O)C(C)(C)C3CC[C@]12C (stereo partly specified) do in these assays?
CCR6 antag: 69; APJ antag: inactive; CXCR6 block: inactive; APJ ag: inactive; EBI2 antag: inactive

What do the screens show for `Cc1ccc(S(=O)(=O)N2[C@H](CC(=O)c3cccc4ccccc34)OC[C@@H]2C(C)C)cc1`?
EBI2 antag: inactive

How did O=C(C(Br)=Cc1ccccc1)c1ccccc1 do in these assays?
CCR6 antag: 69; CXCR6 block: 48; EBI2 antag: 69

Results for Cc1cc(NC(=O)OC(C)(C)C)c(-n2nnnc2C(C(=O)c2ccccc2)N2CCOCC2)cc1C (stereo unspecified) ?
EBI2 antag: inactive

What do the screens show for `C=CCc1cccc(/C=N/NC(=O)C(C)Nc2cccc(C)c2)c1O` (stereo unspecified)?
CCR6 antag: inactive; APJ antag: inactive; CXCR6 block: inactive; APJ ag: inactive; EBI2 antag: 40

How did CC1CCN(S(=O)(=O)c2ccc(NC(=O)CCN3C(=O)C4CC=CCC4C3=O)cc2)CC1 (stereo unspecified) do in these assays?
CCR6 antag: inactive; APJ antag: inactive; CXCR6 block: inactive; APJ ag: inactive; EBI2 antag: inactive

How did CCOC(=O)c1c(C)[nH]c(C(=O)NCCc2ccc(OC)c(OC)c2)c1C do in these assays?
CCR6 antag: inactive; APJ antag: inactive; CXCR6 block: inactive; APJ ag: inactive; EBI2 antag: inactive

Results for O=C(COc1ccc(Br)cc1)N1CCOCC1 ?
CCR6 antag: inactive; APJ antag: inactive; CXCR6 block: inactive; APJ ag: inactive; EBI2 antag: inactive

How did Cc1cc(C)c2c(=O)[nH][nH]c2n1 do in these assays?
CCR6 antag: inactive; CXCR6 block: inactive; EBI2 antag: inactive

What do the screens show for `CN1CCN(C(=O)C[C@H]2C[C@H]3c4cc(NC(=O)NC5CCCCC5)ccc4O[C@H]3[C@@H](CO)O2)CC1`?
CXCR6 block: inactive; EBI2 antag: inactive

Results for CC1=NN(C(=O)c2ccccc2)C(O)(c2ccc(Br)cc2)C1 (stereo unspecified) ?
CCR6 antag: 55; APJ antag: inactive; CXCR6 block: inactive; APJ ag: inactive; EBI2 antag: inactive

Results for CC1=CC(=O)C(Sc2ccc(C)cc2)=CC1=O ?
CXCR6 block: 92; EBI2 antag: inactive

What do the screens show for `O=C1c2sc3nc4ccccc4n3c2C(=O)N1c1ccccc1Cl`?
CCR6 antag: inactive; APJ antag: inactive; CXCR6 block: 38; APJ ag: inactive; EBI2 antag: inactive
